Assay results published in ChEMBL document CHEMBL1123736, “Dihydropyridazinone cardiotonics: synthesis and inotropic activity of 5'-(1,4,5,6-tetrahydro-6-oxo-3-pyridazinyl)spiro[cycloalkane- 1,3'-[3H]indol]-2'(1'H)-ones” (J Med Chem, 1987).

Assays:
[1] = system: Canis familiaris; assay: Myocardial contractility in anesthetized dogs on intravenous administration; type: functional; settings: Canis lupus familiaris, Myocardium
Summary of the method: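 Open-chest, pentobarbital-anesthetized dogs. Right ventricular contractility was measured with a Walton-Brodie strain-gauge arch sutured to the ventricle, baseline 50 g tension. Increasing iv doses via the femoral vein at 5-min intervals; peak responses recorded; vehicle controls given. ED50 by linear regression, mean ± SEM (n > 2) or mean ± range (n = 2).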

[2] = system: Canis familiaris; assay: Increased heart rate in anesthetized dogs after intravenous administration; type: functional, Canis lupus familiaris
[3] = system: Canis familiaris; assay: Decreased mean arterial blood pressure in anesthetized dogs after intravenous administration; type: functional, Canis lupus familiaris
[4] = target: Phosphodiesterase; PDE3 & PDE4; assay: (§1) Inhibition of Sarcoplasmic Reticulum cAMP Phosphodiesterase from canine myocardium; type: tissue-based, Canis lupus familiaris
Summary of the method: (§2)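 PDE came from free sarcoplasmic reticulum vesicles (fraction E) of canine ventricles, stored at -80 °C. Two-step assay with 1 μM cAMP substrate, run 60 min at room temperature (22 ± 2 °C). Enzyme was added to hydrolyze less than 20% of the substrate.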

[5] = target: Phosphodiesterase; PDE3 & PDE4; assay: as §1; type: tissue-based, Canis lupus familiaris; remark: listed apart in the source
Summary of the method: as §2, with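 “substrate. Inhibitors were dissolved in DMSO, with 2.5% v/v carryover. IC50 and 95% confidence limits were obtained by regression of the logit transformation.” for “substrate.”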

| SMILES | ED50 [1] | Increase in HR [2] | Decrease in MAP [3] | IC50 [4] | Ki [5] |
| --- | --- | --- | --- | --- | --- |
| O=C1CCC(c2ccc3c(c2)C2(CCCC2)C(=O)N3)=NN1 | 0.133 mg/kg | 14% | 17% | 930 nM |  |
| O=C1CCC(c2ccc3c(c2)C2(CCC2)C(=O)N3)=NN1 | 0.0348 mg/kg | 13% | 17% | 290 nM |  |
| CC1CC(=O)NN=C1c1ccc2c(c1)C1(CC1)C(=O)N2 (stereo not given) | 0.0015 mg/kg | 17% | 35% | 13 nM |  |
| CC1CC(O)=NN=C1c1ccc(-n2ccnc2)cc1 (stereo not given) [CI-930] | 0.013 mg/kg |  |  |  |  |
| O=C1CCC(c2ccc(-n3ccnc3)cc2)=NN1 [IMAZODAN] | 0.045 mg/kg |  |  |  |  |
| CC1(C)C(=O)Nc2ccc(C3=NNC(=O)CC3)cc21 [INDOLIDAN] | 0.0068 mg/kg | 11.8% | 15.2% | 130 nM | 80 nM |
| Cc1[nH]c(=O)c(C#N)cc1-c1ccncc1 [MILRINONE] | 0.037 mg/kg |  |  |  |  |
